# According to ChEMBL document CHEMBL1833805, “Histone deacetylase inhibitors from Burkholderia thailandensis” (2011):
# The source made the active and inactive calls. No cut-off for these calls is given here.
# Experiments:
# UO-31 [1] = assay: Cytotoxicity against human UO31 cells after 6 days by MTT assay; type: functional; settings: UO-31, 144 h
# ACHN [2] = assay: Cytotoxicity against human ACHN cells after 6 days by MTT assay; type: functional; settings: 144 h
# MDA-MB-468 [3] = assay: Cytotoxicity against human MDA-MB-468 cells after 6 days by MTT assay; type: functional; settings: MDA-MB-468, 144 h
# RXF 393 [4] = assay: Cytotoxicity against human RXF393 cells after 6 days by MTT assay; type: functional; settings: RXF 393, 144 h
# COLO 205 [5] = assay: Cytotoxicity against human COLO205 cells after 6 days by MTT assay; type: functional; settings: COLO 205, 144 h
# UACC-257 [6] = assay: Cytotoxicity against human UACC257 cells after 6 days by MTT assay; type: functional; settings: UACC-257, 144 h
# U-251 [7] = assay: Cytotoxicity against human U251 cells after 6 days by MTT assay; type: functional; settings: U-251, 144 h
# MDA-MB-231 [8] = assay: Cytotoxicity against human MDA-MB-231 cells after 6 days by MTT assay; type: functional; settings: MDA-MB-231, 144 h
# A498 [9] = assay: Cytotoxicity against human A498 cells after 6 days by MTT assay; type: functional; settings: A498, 144 h
# SF-295 [10] = assay: Cytotoxicity against human SF295 cells after 6 days by MTT assay; type: functional; settings: SF-295, 144 h
# NCI-H322M [11] = assay: Cytotoxicity against human NCI-H322M cells after 6 days by MTT assay; type: functional; settings: 144 h
# CAKI-1 [12] = assay: Cytotoxicity against human Caki1 cells after 6 days by MTT assay; type: functional; settings: CAKI-1, 144 h
# SN12C [13] = assay: Cytotoxicity against human SN12C cells after 6 days by MTT assay; type: functional; settings: 144 h
# NCI = assay: Cytotoxicity against human NCI60 cells after 6 days by MTT assay; type: functional; settings: 144 h
# UO-31 [14] = assay: Ratio of FK228 TGI to compound TGI for human UO31 cells; type: functional
# ACHN [15] = assay: Ratio of FK228 TGI to compound TGI for human ACHN cells; type: functional
# MDA-MB-468 [16] = assay: Ratio of FK228 TGI to compound TGI for human MDA-MB-468 cells; type: functional
# RXF 393 [17] = assay: Ratio of FK228 TGI to compound TGI for human RXF393 cells; type: functional
# COLO 205 [18] = assay: Ratio of FK228 TGI to compound TGI for human COLO205 cells; type: functional
# UACC-257 [19] = assay: Ratio of FK228 TGI to compound TGI for human UACC257 cells; type: functional
# U-251 [20] = assay: Ratio of FK228 TGI to compound TGI for human U251 cells; type: functional
# MDA-MB-231 [21] = assay: Ratio of FK228 TGI to compound TGI for human MDA-MB-231 cells; type: functional
# A498 [22] = assay: Ratio of FK228 TGI to compound TGI for human A498 cells; type: functional
# SF-295 [23] = assay: Ratio of FK228 TGI to compound TGI for human SF295 cells; type: functional
# NCI-H322M [24] = assay: Ratio of FK228 TGI to compound TGI for human NCI-H322M cells; type: functional
# CAKI-1 [25] = assay: Ratio of FK228 TGI to compound TGI for human Caki1 cells; type: functional
# SN12C [26] = assay: Ratio of FK228 TGI to compound TGI for human SN12C cells; type: functional
# RXF 393 [27] = assay: Ratio of FK228 LC50 to compound LC50 for human RXF393 cells; type: functional
# COLO 205 [28] = assay: Ratio of FK228 LC50 to compound LC50 for human COLO205 cells; type: functional
# U-251 [29] = assay: Ratio of FK228 LC50 to compound LC50 for human U251 cells; type: functional
# A498 [30] = assay: Ratio of FK228 LC50 to compound LC50 for human A498 cells; type: functional
# [31] = biological target: Histone deacetylase 1 (Homo sapiens) (UniProt Q13547); assay: Inhibition of human HDAC1 assessed as deacetylated substrate level using RHKKAc as substrate by fluorometric analysis
# Sequence of Histone deacetylase 1 (Homo sapiens) (Q13547 whole entry): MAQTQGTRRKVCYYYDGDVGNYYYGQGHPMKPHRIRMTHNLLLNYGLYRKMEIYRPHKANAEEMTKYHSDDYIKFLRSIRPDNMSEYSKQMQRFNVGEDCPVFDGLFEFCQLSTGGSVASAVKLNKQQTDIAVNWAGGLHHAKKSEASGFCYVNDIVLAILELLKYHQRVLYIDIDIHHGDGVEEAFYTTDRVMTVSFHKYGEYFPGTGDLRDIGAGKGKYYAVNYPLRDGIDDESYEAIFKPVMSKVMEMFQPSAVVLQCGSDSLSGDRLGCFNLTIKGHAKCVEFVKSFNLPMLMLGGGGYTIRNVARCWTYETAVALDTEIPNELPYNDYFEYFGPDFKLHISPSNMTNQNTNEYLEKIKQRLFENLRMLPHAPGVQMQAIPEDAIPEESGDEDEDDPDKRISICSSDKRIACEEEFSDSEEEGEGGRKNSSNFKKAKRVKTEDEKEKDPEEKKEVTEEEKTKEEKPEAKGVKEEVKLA
# Method in brief: (§1)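 Recombinant human HDAC1 or HDAC8 with fluorogenic p53 379–382 peptide RHKKAc as substrate. Compound tested at 10 doses in duplicate, 3-fold serial dilution from 20 µM. Substrate incubated with compound, then the mixture was digested with a developing mixture. Fluorescence read at 360 nm excitation / 460 nm emission, proportional to deacetylated substrate.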
# [32] = biological target: Histone deacetylase 8 (Homo sapiens) (UniProt Q9BY41); assay: Inhibition of human HDAC8 assessed as deacetylated substrate level using RHKKAc as substrate by fluorometric analysis; method in brief: as §1
# Sequence of Histone deacetylase 8 (Homo sapiens) (Q9BY41 whole entry): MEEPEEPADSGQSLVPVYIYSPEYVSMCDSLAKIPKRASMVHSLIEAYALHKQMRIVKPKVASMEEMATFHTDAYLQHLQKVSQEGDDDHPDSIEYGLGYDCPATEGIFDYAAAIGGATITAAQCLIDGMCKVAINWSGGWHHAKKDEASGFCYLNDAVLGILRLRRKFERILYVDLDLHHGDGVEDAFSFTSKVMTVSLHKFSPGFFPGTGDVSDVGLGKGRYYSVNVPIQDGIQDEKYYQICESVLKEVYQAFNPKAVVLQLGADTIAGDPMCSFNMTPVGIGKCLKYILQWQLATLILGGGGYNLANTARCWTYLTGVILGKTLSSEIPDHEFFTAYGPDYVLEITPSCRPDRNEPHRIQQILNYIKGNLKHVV
# [33] = biological target: Histone deacetylase 4 (Homo sapiens) (UniProt P56524); assay: Inhibition of human HDAC4 assessed as deacetylated substrate level using RHKAcKAc as substrate by fluorometric analysis
# Sequence of Histone deacetylase 4 (Homo sapiens) (P56524 whole entry): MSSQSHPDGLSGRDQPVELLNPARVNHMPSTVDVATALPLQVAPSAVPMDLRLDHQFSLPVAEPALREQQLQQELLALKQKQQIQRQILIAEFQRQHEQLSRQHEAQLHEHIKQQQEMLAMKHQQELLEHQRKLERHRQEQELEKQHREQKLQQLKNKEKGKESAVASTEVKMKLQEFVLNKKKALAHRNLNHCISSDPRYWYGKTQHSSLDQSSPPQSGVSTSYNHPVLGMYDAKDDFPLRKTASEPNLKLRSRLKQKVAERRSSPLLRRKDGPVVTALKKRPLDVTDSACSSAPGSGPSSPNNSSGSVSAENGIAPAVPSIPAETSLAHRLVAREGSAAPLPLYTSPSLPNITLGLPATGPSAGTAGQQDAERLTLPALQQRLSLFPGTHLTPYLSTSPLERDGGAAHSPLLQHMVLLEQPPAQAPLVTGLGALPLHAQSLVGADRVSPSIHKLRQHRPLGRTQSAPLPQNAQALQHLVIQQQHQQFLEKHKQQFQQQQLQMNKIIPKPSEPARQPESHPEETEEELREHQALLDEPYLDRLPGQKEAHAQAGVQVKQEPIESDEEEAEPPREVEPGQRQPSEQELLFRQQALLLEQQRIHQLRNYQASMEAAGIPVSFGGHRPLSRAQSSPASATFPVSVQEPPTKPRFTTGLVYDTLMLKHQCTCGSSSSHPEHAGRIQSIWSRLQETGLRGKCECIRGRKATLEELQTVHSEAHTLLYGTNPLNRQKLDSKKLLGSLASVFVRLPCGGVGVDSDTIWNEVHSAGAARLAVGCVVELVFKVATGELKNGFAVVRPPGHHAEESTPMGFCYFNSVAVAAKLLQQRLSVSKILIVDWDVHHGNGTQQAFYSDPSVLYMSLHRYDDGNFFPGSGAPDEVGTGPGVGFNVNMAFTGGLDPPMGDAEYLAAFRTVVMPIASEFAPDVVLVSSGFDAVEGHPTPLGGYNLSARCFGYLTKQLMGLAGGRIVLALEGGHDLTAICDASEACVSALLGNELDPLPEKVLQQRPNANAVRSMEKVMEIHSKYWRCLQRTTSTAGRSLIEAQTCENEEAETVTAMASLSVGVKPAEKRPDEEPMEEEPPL
# Method in brief: as §1, with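 “HDAC4” for “HDAC1 or HDAC8”, “RHKAcKAc” for “RHKKAc”, “Two steps: incubation” for “Substrate incubated”, “substrate,” for “compound,”, “digestion” for “the mixture was digested”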
# MDA-MB-231 [34] = assay: Antitumor activity against human MDA-MB-231 cells implanted subcutaneously in mouse assessed as inhibition of tumor cell growth at 1.6 to 2.4 mg/kg, ip administered on day 1 to 4 measured on day 5 by hollow fiber assay; type: functional
# Method in brief: (§2)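 Human tumour cell lines from a standard 12-line panel encapsulated in polyvinylidene fluoride hollow fibres (500,000 Da exclusion), implanted intraperitoneally or subcutaneously in mice; drug given IP at 2.4 and 1.6 mg/kg/dose on days 1–4; fibres retrieved and viable cell mass determined day 5; T/C versus vehicle-only injected controls.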
# SF-295 [35] = assay: Antitumor activity against human SF295 cells implanted subcutaneously in mouse assessed as inhibition of tumor cell growth at 1.6 to 2.4 mg/kg, ip administered on day 1 to 4 measured on day 5 by hollow fiber assay; type: functional; method in brief: as §2
# U-251 [36] = assay: Antitumor activity against human U251 cells implanted subcutaneously in mouse assessed as inhibition of tumor cell growth at 1.6 to 2.4 mg/kg, ip administered on day 1 to 4 measured on day 5 by hollow fiber assay; type: functional; method in brief: as §2
# COLO 205 [37] = assay: Antitumor activity against human COLO205 cells implanted subcutaneously in mouse assessed as inhibition of tumor cell growth at 1.6 to 2.4 mg/kg, ip administered on day 1 to 4 measured on day 5 by hollow fiber assay; type: functional; method in brief: as §2
# SW-620 = assay: Antitumor activity against human SW620 cells implanted subcutaneously in mouse assessed as inhibition of tumor cell growth at 1.6 to 2.4 mg/kg, ip administered on day 1 to 4 measured on day 5 by hollow fiber assay; type: functional; method in brief: as §2
# LOX IMVI = assay: Antitumor activity against human LOXIMVI cells implanted subcutaneously in mouse assessed as inhibition of tumor cell growth at 1.6 to 2.4 mg/kg, ip administered on day 1 to 4 measured on day 5 by hollow fiber assay; type: functional; method in brief: as §2
# MDA-MB-435 = assay: Antitumor activity against human MDA-MB-435 cells implanted subcutaneously in mouse assessed as inhibition of tumor cell growth at 1.6 to 2.4 mg/kg, ip administered on day 1 to 4 measured on day 5 by hollow fiber assay; type: functional; method in brief: as §2
# UACC-62 = assay: Antitumor activity against human UACC62 cells implanted subcutaneously in mouse assessed as inhibition of tumor cell growth at 1.6 to 2.4 mg/kg, ip administered on day 1 to 4 measured on day 5 by hollow fiber assay; type: functional; method in brief: as §2
# NCI-H23 = assay: Antitumor activity against human NCI-H23 cells implanted subcutaneously in mouse assessed as inhibition of tumor cell growth at 1.6 to 2.4 mg/kg, ip administered on day 1 to 4 measured on day 5 by hollow fiber assay; type: functional; method in brief: as §2
# NCI-H522 = assay: Antitumor activity against human NCI-H522 cells implanted subcutaneously in mouse assessed as inhibition of tumor cell growth at 1.6 to 2.4 mg/kg, ip administered on day 1 to 4 measured on day 5 by hollow fiber assay; type: functional; method in brief: as §2
# [38] = Antitumor activity against human […] cells implanted subcutaneously in mouse assessed as inhibition of tumor cell growth at 1.6 to 2.4 mg/kg, ip administered on day 1 to 4 measured on day 5 by hollow fiber assay; type: functional; method in brief: as §2
# OVCAR-5 = assay: Antitumor activity against human OVCAR5 cells implanted subcutaneously in mouse assessed as inhibition of tumor cell growth at 1.6 to 2.4 mg/kg, ip administered on day 1 to 4 measured on day 5 by hollow fiber assay; type: functional; method in brief: as §2
# [39] = read-out: LC50 (the source's name)
compound,measurement,setting,value
CC[C@H](C)[C@H]1NC(=O)[C@H]2CSSCC/C=C/[C@H](CC(=O)N[C@H](CC[S+](C)[O-])C(=O)N2)OC(=O)C[C@@H]1O (stereo partly specified) [SPIRUCHOSTATIN C],TGI,UO-31 [1],320 nM
same,TGI,ACHN [2],180 nM
same,TGI,MDA-MB-468 [3],23 nM
same,TGI,RXF 393 [4],16 nM
same,CC50,RXF 393 [4]; [39],170 nM
same,TGI,COLO 205 [5],8 nM
same,CC50,COLO 205 [5]; [39],15 nM
same,TGI,UACC-257 [6],33 nM
same,TGI,U-251 [7],12 nM
same,CC50,U-251 [7]; [39],37 nM
same,TGI,MDA-MB-231 [8],150 nM
same,TGI,A498 [9],12 nM
same,CC50,A498 [9]; [39],55 nM
same,TGI,SF-295 [10],110 nM
same,TGI,NCI-H322M [11],100 nM
same,TGI,CAKI-1 [12],880 nM
same,TGI,SN12C [13],160 nM
same,TGI,NCI,830 nM
same,CC50,NCI; [39],7700 nM
same,Ratio,UO-31 [14],4.9
same,Ratio,ACHN [15],4
same,Ratio,MDA-MB-468 [16],3.9
same,Ratio,RXF 393 [17],3.8
same,Ratio,COLO 205 [18],3.8
same,Ratio,UACC-257 [19],2.9
same,Ratio,U-251 [20],2.7
same,Ratio,MDA-MB-231 [21],2.4
same,Ratio,A498 [22],2.4
same,Ratio,SF-295 [23],2.3
same,Ratio,NCI-H322M [24],2.3
same,Ratio,CAKI-1 [25],2.1
same,Ratio,SN12C [26],2.1
same,Ratio,RXF 393 [27],1.8
same,Ratio,COLO 205 [28],6
same,Ratio,U-251 [29],3.6
same,Ratio,A498 [30],3.6
same,inhibition,[31],Active
same,inhibition,[32],Active
same,inhibition,[33],Active
same,T/C,MDA-MB-231 [34],>50%
same,T/C,SF-295 [35],>50%
same,T/C,U-251 [36],>50%
same,T/C,COLO 205 [37],>50%
same,T/C,SW-620,>50%
same,T/C,LOX IMVI,>50%
same,T/C,MDA-MB-435,>50%
same,T/C,UACC-62,>50%
same,T/C,NCI-H23,>50%
same,T/C,NCI-H522,>50%
same,T/C,[38],>50%
same,T/C,OVCAR-5,>50%
